Laboratory results: BindingDB's records for doi:10.1021/acs.jmedchem.0c01897 (University of Michigan, 2021)
pIC50: −log10 of the molar value.

biological target: Signal transducer and activator of transcription 3 (Homo sapiens, UniProt P40763); assay: Inhibition of IL-6 induced STAT3 transcriptional activity in human HEK293 cells expressing SIE-luc2P preincubated for overnight followed by IL-6 stimulation and measured after 24 hr by Bio-Glo luciferase reagent based microplate reader assay
Outline: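 GloResponse SIE-luc2P HEK-293 cells were seeded at 10,000/well and incubated overnight. STAT3 was activated with IL6 (100 ng/ml) for 24 h, then compound was added for 24 h. Bio-Glo luciferase reagent was added and luminescence read after 5 min. IC50 from three independent experiments, mean ± SD.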

Signal transducer and activator of transcription 3, sequence (P40763 whole entry): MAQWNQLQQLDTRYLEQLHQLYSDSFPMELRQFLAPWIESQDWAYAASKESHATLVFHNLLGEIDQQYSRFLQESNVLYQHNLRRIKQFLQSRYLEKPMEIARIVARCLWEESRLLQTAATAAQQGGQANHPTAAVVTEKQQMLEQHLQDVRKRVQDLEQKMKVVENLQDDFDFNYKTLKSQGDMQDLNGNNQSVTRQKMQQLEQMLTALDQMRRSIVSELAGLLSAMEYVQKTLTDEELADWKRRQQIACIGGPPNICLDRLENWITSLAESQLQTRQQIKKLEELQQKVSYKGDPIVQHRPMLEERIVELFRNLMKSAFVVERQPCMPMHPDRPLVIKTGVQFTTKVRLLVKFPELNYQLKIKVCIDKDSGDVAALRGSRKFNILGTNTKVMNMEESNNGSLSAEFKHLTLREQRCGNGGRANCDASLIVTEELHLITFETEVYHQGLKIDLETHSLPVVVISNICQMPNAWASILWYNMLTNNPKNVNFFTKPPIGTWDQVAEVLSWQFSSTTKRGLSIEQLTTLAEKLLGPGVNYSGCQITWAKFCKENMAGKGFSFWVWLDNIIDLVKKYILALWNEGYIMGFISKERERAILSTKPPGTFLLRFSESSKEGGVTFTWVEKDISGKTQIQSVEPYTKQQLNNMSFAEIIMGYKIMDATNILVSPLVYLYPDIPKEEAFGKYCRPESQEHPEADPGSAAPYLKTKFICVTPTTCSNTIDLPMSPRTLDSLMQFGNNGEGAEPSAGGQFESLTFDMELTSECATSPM

SMILES | pIC50
Cc1ncsc1-c1ccc(CNC(=O)[C@@H]2C[C@@H](O)CN2C(=O)[C@@H](NC(=O)COCCOCCNC(=O)c2cc3c(o2)C(=O)c2ccccc2C3=O)C(C)(C)C)cc1 | 4.94
CN1C(=O)CCC(N2C(=O)c3cccc(NCCCCCC4CCN(CCNC(=O)c5cc6c(o5)C(=O)c5ccccc5C6=O)CC4)c3C2=O)C1=O (stereo not drawn) | 5.77
O=C1CCC(N2C(=O)c3cccc(NCCOCCOCCOCCOCCOCCOCCNC(=O)c4cc5c(o4)C(=O)c4ccccc4C5=O)c3C2=O)C(=O)N1 (stereo not drawn) | 5.60
O=C1CCC(N2C(=O)c3ccc(NCCOCCOCCNC(=O)c4cc5c(o4)C(=O)c4ccccc4C5=O)cc3C2=O)C(=O)N1 (stereo not drawn) | 5.47
O=C1CCC(N2C(=O)c3cccc(NCCNC(=O)c4cc5c(o4)C(=O)c4ccccc4C5=O)c3C2=O)C(=O)N1 (stereo not drawn) | 4.82
O=C1CCC(N2C(=O)c3cccc(NCCCCCNC(=O)c4cc5c(o4)C(=O)c4ccccc4C5=O)c3C2=O)C(=O)N1 (stereo not drawn) | 5.34
O=C1CCC(N2C(=O)c3cccc(NCCOCCOCCOCCOCCNC(=O)c4cc5c(o4)C(=O)c4ccccc4C5=O)c3C2=O)C(=O)N1 (stereo not drawn) | 5.57
O=C1CCC(N2Cc3c(NCCOCCOCCNC(=O)c4cc5c(o4)C(=O)c4ccccc4C5=O)cccc3C2=O)C(=O)N1 (stereo not drawn) | 4.96
O=C1CCC(N2C(=O)c3cccc(NCCOCCOCCOCCNC(=O)c4cc5c(o4)C(=O)c4ccccc4C5=O)c3C2=O)C(=O)N1 (stereo not drawn) | 5.59
O=C1CCC(N2C(=O)c3cccc(OCCCCNC(=O)c4cc5c(o4)C(=O)c4ccccc4C5=O)c3C2=O)C(=O)N1 (stereo not drawn) | 5.24
Cc1ncsc1-c1ccc(CNC(=O)[C@@H]2C[C@@H](O)CN2C(=O)[C@@H](NC(=O)COCCNC(=O)c2cc3c(o2)C(=O)c2ccccc2C3=O)C(C)(C)C)cc1 | < 4.52
O=C1CCC(N2C(=O)c3cccc(C#CCCCNC(=O)c4cc5c(o4)C(=O)c4ccccc4C5=O)c3C2=O)C(=O)N1 (stereo not drawn) | 5.38
O=C1CCC(N2C(=O)c3cccc(NCCCCCC4CCN(CCNC(=O)c5cc6c(o5)C(=O)c5ccccc5C6=O)CC4)c3C2=O)C(=O)N1 (stereo not drawn) | 6.05
